Results taken from ChEMBL document CHEMBL3351372, “Structure-Based Drug Design of Novel Potent and Selective Tetrahydropyrazolo[1,5-a]pyrazines as ATR Inhibitors” (ACS Med Chem Lett, 2015).
Converted amounts (≈) assume the structure as drawn. Values belong to the compound of their own block, whether it stands above or below them.

Experiments:
Cytochrome P450 3A4 = Cytochrome P450 3A4 (Homo sapiens, UniProt P08684); assay: Time dependent inhibition of CYP3A4 in human liver microsomes using midazolam as substrate assessed as ratio of Kinact to Ki preincubated for 0 to 30 mins followed by NADPH addition in phosphate buffer at 50 uM; assay type: ADME
Sequence of Cytochrome P450 3A4 (P08684 whole entry): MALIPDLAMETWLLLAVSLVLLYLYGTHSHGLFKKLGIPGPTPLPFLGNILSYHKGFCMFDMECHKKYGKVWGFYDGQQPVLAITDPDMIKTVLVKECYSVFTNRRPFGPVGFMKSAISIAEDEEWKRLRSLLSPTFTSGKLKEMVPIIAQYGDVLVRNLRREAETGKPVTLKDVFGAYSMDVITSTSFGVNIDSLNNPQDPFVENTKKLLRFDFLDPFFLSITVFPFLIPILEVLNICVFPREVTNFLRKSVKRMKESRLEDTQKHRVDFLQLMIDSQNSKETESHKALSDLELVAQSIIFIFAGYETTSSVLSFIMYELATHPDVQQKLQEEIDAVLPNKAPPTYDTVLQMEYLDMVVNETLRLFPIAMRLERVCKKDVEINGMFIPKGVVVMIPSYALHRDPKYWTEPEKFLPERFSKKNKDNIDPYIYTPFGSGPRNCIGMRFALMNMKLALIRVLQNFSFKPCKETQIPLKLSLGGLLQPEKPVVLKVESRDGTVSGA
In short: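 Compound was preincubated with human liver microsomes (0.5 mg/mL) in 100 mM phosphate buffer with 1 mM NADPH for 0, 5, 15 and 30 min, testing 50 μM plus serial dilutions. The mix was diluted 20-fold and incubated with 20 μM midazolam to measure residual CYP3A4 activity. Activity versus preincubation time gave the kinetic TDI parameters.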

[1] = molecular target: Serine/threonine-protein kinase ATR (Homo sapiens, UniProt Q13535); assay: Inhibition of ATR (unknown origin) using Avi-tagged protein substrate by alphascreen assay
Sequence of Serine/threonine-protein kinase ATR (Q13535 whole entry, canonical isoform): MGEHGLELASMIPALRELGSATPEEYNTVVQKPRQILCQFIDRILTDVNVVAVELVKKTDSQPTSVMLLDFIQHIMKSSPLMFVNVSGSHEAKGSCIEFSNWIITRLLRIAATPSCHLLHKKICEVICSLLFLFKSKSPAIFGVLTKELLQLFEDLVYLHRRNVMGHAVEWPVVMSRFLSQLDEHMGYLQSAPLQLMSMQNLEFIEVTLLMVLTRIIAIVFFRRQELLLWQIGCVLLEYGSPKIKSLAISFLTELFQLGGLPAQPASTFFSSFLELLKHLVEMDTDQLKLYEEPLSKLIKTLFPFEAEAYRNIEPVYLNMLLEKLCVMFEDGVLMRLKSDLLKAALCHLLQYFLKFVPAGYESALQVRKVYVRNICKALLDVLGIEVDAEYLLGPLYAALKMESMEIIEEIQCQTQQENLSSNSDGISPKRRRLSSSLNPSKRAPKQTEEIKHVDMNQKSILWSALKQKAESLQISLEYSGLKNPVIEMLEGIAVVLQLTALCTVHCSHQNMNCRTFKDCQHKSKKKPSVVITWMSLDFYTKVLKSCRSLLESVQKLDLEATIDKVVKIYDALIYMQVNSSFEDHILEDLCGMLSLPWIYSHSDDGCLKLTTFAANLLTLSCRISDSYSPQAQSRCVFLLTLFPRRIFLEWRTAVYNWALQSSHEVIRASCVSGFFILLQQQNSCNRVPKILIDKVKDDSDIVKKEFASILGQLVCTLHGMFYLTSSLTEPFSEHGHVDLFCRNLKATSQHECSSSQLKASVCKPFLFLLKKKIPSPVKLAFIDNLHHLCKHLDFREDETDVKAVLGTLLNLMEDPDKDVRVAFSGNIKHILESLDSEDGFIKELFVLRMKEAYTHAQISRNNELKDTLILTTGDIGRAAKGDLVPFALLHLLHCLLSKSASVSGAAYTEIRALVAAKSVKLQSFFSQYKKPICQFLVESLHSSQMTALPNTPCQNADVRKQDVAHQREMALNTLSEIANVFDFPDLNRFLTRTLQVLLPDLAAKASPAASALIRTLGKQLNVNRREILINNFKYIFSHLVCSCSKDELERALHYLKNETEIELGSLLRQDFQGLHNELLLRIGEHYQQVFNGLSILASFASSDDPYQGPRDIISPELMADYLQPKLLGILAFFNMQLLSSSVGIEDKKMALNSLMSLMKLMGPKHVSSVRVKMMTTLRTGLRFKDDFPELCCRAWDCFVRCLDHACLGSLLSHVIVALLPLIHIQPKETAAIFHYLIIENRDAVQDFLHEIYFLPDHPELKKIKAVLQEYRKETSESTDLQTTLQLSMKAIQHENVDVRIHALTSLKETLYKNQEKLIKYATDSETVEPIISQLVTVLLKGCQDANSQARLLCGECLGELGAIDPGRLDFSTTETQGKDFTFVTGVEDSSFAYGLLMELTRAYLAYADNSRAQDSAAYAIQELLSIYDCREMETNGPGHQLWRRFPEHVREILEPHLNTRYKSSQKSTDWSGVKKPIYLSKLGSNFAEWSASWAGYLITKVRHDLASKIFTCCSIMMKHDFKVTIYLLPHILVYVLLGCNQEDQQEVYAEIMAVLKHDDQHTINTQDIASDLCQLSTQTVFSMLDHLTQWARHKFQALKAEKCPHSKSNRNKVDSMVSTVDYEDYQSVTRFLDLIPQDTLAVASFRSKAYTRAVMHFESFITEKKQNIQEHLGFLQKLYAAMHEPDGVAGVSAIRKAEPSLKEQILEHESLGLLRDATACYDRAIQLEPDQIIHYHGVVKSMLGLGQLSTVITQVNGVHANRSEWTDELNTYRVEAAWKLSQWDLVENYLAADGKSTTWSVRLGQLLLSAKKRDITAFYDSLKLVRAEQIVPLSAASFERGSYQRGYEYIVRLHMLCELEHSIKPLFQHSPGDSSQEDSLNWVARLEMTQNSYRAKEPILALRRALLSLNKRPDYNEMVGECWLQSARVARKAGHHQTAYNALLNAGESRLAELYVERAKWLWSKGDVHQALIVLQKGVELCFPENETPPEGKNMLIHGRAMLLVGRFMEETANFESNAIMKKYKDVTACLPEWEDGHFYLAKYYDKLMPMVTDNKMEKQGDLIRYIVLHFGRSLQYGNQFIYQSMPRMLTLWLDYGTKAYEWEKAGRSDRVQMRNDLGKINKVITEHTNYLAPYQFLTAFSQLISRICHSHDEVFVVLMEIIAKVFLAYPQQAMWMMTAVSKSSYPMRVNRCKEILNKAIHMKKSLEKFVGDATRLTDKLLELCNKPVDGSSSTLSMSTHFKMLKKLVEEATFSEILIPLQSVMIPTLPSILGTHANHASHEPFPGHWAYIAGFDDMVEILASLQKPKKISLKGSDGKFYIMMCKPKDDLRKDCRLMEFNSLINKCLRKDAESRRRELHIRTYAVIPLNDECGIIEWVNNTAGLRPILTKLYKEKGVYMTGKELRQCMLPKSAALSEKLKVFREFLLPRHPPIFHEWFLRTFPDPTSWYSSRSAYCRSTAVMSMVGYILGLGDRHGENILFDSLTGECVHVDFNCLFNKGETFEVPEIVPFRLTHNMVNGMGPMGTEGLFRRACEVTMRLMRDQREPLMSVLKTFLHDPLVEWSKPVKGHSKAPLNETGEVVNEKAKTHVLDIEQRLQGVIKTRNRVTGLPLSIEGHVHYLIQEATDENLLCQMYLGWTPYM

[2] = molecular target: Phosphatidylinositol 4,5-bisphosphate 3-kinase catalytic subunit alpha isoform (Homo sapiens, UniProt P42336); assay: Inhibition of PI3Kalpha (unknown origin)
Sequence of Phosphatidylinositol 4,5-bisphosphate 3-kinase catalytic subunit alpha isoform (P42336 whole entry, canonical isoform): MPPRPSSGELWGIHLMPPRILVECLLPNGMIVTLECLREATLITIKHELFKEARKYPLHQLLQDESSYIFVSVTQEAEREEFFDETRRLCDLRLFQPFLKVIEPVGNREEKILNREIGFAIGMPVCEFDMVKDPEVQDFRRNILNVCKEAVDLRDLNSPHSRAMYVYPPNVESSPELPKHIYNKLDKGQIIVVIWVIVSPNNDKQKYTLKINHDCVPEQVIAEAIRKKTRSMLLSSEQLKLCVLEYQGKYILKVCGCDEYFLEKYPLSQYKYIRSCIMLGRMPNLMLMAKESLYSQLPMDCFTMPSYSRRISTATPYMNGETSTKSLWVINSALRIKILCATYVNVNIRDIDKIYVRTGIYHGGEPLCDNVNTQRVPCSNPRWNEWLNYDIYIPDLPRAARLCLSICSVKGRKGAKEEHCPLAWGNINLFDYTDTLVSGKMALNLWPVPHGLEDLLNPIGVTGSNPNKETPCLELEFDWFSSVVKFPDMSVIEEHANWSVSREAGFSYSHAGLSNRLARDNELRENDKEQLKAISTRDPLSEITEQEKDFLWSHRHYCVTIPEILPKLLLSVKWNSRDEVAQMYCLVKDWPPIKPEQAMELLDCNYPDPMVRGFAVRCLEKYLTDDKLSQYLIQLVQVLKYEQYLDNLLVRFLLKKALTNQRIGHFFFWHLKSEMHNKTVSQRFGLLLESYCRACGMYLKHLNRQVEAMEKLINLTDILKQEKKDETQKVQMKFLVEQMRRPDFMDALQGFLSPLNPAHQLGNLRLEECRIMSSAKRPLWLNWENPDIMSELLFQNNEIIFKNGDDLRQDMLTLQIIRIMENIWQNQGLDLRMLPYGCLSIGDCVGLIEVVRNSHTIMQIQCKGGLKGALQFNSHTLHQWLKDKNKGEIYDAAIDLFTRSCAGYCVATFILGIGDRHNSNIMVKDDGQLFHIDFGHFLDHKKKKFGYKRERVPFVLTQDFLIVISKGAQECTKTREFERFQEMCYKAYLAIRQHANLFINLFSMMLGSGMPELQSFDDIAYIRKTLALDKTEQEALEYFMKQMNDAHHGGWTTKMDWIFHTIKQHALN

[3] = Inhibition of CHK1 in HeLa S3 cells assessed as inhibition of phosphorylation at ser345 by AlphaScreen SureFire CHK1 (p-Ser345) assay
[4] = Solubility of the compound in PBS buffer at pH 7 by miniaturized shake flask equilibrium solubility assay
[5] = molecular target: Serine-protein kinase ATM (Homo sapiens, UniProt Q13315); assay: Inhibition of ATM (unknown origin) using p53-Q10-K17 peptide substrate by alphascreen assay
[6] = molecular target: DNA-dependent protein kinase catalytic subunit (Homo sapiens, UniProt P78527)
[7] = molecular target: Serine/threonine-protein kinase mTOR (Homo sapiens, UniProt P42345); assay: Inhibition of mTOR (unknown origin) by alphascreen SureFire p70 S6K (p-Thr389) assay
In short: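 They were treated with compound for 1 h under the same conditions. The read-out was p70 S6K phospho-Thr389.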

[8] = Octanol-water distribution coefficient, log D of the compound with pH 7.4 PBS buffer
[9] = Apparent permeability across apical to basolateral side in human Caco2 cells at pH 7.4; conditions: Caco-2, pH 7.4
[10] = Apparent permeability across basolateral to apical side in human Caco2 cells at pH 7.4; conditions: Caco-2, pH 7.4
[11] = Oral bioavailability in rat at 2.5 mg/kg; assay type: ADME, organism-based; conditions: in vivo
[12] = molecular target: Voltage-gated inwardly rectifying potassium channel KCNH2 (Homo sapiens, UniProt Q12809); assay: Inhibition of human ERG by automated whole cell electrophysiology
[13] = Clearance in rat at 2.5 mg/kg; assay type: ADME, organism-based; set-up: dose 2.5 mg/kg; conditions: in vivo
[14] = Volume of distribution at steady state in rat at 2.5 mg/kg; assay type: ADME, organism-based; set-up: dose 2.5 mg/kg; conditions: in vivo, read-out: Vdss
[15] = Half life in rat at 2.5 mg/kg; assay type: ADME, organism-based; set-up: dose 2.5 mg/kg; conditions: in vivo
Liver microsome = assay: Metabolic stability in human liver microsomes assessed as level of GSH adduct after 60 mins at 10 uM by GSH trapping assay; conditions: 1 h

- inhibition (INH) (Cytochrome P450 3A4): Active
- IC50 [1]: 0.002 µM
SMILES: C[C@@H]1Cn2ncc(C3CCN(S(C)(=O)=O)CC3)c2CN1c1ccnc2[nH]cnc12

- IC50 [1]: 0.026 µM
- IC50 [2]: 0.009 µM
SMILES: COc1ccc(-c2ccc3ncc(-c4ccc(C(N)=O)cc4)n3n2)cc1OC

- IC50 [1]: 0.0005 µM
- IC50 [2]: 0.04 µM
- IC50 [3]: 0.044 µM
SMILES: CN(C)S(=O)(=O)c1ccc(-c2cnc3ccc(-c4ccnc5[nH]ccc45)nn23)cc1

- IC50 [1]: 0.001 µM
- solubility thermodynamic [4]: 3 µM (≈ 1.27 µg/mL)
- IC50 [2]: 1.1 µM
SMILES: CN(C)S(=O)(=O)c1ccc(-c2cnn3c2CN(c2ccnc4[nH]ccc24)CC3)cc1

- IC50 [1]: 0.0005 µM
- solubility thermodynamic [4]: 188 µM (≈ 82.1 µg/mL)
- IC50 [2]: > 10 µM
- IC50 [3]: 0.123 µM
SMILES: C[C@@H]1Cn2ncc(-c3ccc(S(=O)(=O)N(C)C)cc3)c2CN1c1ccnc2[nH]ccc12

SMILES: C[C@@H]1Cn2ncc(-c3ccc(S(C)(=O)=O)cc3)c2CN1c1ccnc2[nH]ccc12
- IC50 [1]: 0.0003 µM
- IC50 [5]: 0.13 µM
- IC50 [6]: 0.14 µM
- IC50 [7]: 1.1 µM

- IC50 [1]: 0.001 µM
- IC50 [5]: 14 µM
- IC50 [6]: 6.5 µM
- IC50 [7]: > 2.3 µM
- solubility thermodynamic [4]: 965 µM (≈ 400 µg/mL)
- logD [8]: 2.4
- Papp A→B [9]: 10 ×10⁻⁶ cm/s
- Papp B→A [10]: 44 ×10⁻⁶ cm/s
SMILES: C[C@@H]1Cn2ncc(C3CCN(S(C)(=O)=O)CC3)c2CN1c1ccnc2[nH]ccc12

- bioavailability [11]: 64%
- IC50 [1]: 0.0004 µM
- IC50 [5]: 4.3 µM
- IC50 [6]: 1.6 µM
- IC50 [7]: 4.4 µM
- solubility thermodynamic [4]: 37 µM (≈ 16.6 µg/mL)
- logD [8]: 3.4
- Papp A→B [9]: 18 ×10⁻⁶ cm/s
- Papp B→A [10]: 30 ×10⁻⁶ cm/s
- clearance [13]: 57 mL/min/kg
- Vd [14]: 3.3 L/kg
- half-life [15]: 51.6 min
SMILES: C[C@@H]1Cn2ncc(C3CCN(S(C)(=O)=O)CC3)c2CN1c1cc(Cl)nc2[nH]ccc12
- IC50 [12]: 12.5 µM

- inhibition (INH) (Cytochrome P450 3A4): Not Active
- IC50 [1]: 0.029 µM
SMILES: C[C@@H]1Cn2ncc(C3CCN(S(C)(=O)=O)CC3)c2CN1c1ccnc2[nH]ncc12

- inhibition (INH) (Cytochrome P450 3A4): Active
- IC50 [1]: 0.44 µM
SMILES: C[C@@H]1Cn2ncc(C3CCN(S(C)(=O)=O)CC3)c2CN1c1ccnc(N)c1

- Ratio (Cytochrome P450 3A4): 0.023 µL/min/pmol
- IC50 [1]: 6.2 µM
SMILES: CC1(C)Cn2ncc(C3CCN(S(C)(=O)=O)CC3)c2CN1c1cc(Cl)nc2[nH]ccc12

- Ratio (Cytochrome P450 3A4): 0.004 µL/min/pmol
- IC50 [1]: 2.1 µM
SMILES: C[C@@H]1[C@@H](C)n2ncc(C3CCN(S(C)(=O)=O)CC3)c2CN1c1ccnc2[nH]ccc12

- Ratio (Cytochrome P450 3A4): 0.001 µL/min/pmol
- IC50 [1]: 0.041 µM
SMILES: C[C@@H]1Cc2ncn(C3CCN(S(C)(=O)=O)CC3)c2CN1c1ccnc2[nH]ccc12

- TDI (Cytochrome P450 3A4): Not Active
- IC50 [1]: 0.064 µM
SMILES: C[C@@H]1Cn2ncc(C3CCN(S(C)(=O)=O)CC3)c2C(=O)N1c1ccnc2[nH]ccc12

- Stability (Liver microsome): Stable
SMILES: [2H][C@@]1(C)Cn2ncc(C3CCN(S(C)(=O)=O)CC3)c2CN1c1cc(Cl)nc2[nH]ccc12

- Stability (Liver microsome): Unstable
SMILES: [2H]C1([2H])c2c(C3CCN(S(C)(=O)=O)CC3)cnn2C[C@@H](C)N1c1cc(Cl)nc2[nH]ccc12

- Stability (Liver microsome): Unstable
SMILES: [2H]C1([2H])c2c(C3CCN(S(C)(=O)=O)CC3)cnn2C[C@@]([2H])(C)N1c1cc(Cl)nc2[nH]ccc12
